The species entered for one series is Bos taurus. Nature of the series: Inhibition of bovine carbonic anhydrase assessed as conversion of 4-nitrophenyl acetate to 4-nitrophnolate at 0.27 to 2.07 uM after 5 mins. The procedure, abridged: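 Native bovine CA, concentration set from A280 (2.9 × 10^-6 M). Initial rate of 4-nitrophenyl acetate hydrolysis followed at 348 nm at pH 8. Substrate was 1.04 × 10^-3 to 1.875 × 10^-4 M, prepared in acetone/water, and inhibitors were dissolved in water. Non-enzymatic hydrolysis was subtracted, each point was run in triplicate, and values are means of 3 assays.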

The nature of series [1]: Inhibition of bovine carbonic anhydrase assessed as conversion of 4-nitrophenyl acetate to 4-nitrophnolate after 5 mins. Also on record: species or system Bos taurus. The procedure, abridged:
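Bovine CA at 2.9 × 10^-6 M (concentration set from A280) measured by initial rate of 4-nitrophenyl acetate hydrolysis, substrate in acetone/water over a range of concentrations. 4-Nitrophenolate formation followed at 348 nm, pH 8, with non-enzymatic hydrolysis subtracted. Inhibitors dissolved in distilled–deionized water. Triplicates at each substrate and inhibitor concentration; IC50 is the mean of 3 assays.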

Another series deals with Carbonic anhydrase 2 (Homo sapiens, UniProt P00918). Nature of the series: Inhibition of human carbonic anhydrase 2 assessed as conversion of 4-nitrophenyl acetate to 4-nitrophnolate after 5 mins.
Series [2] in a line: Cytotoxicity in sheep RBC assessed as hemolysis at 1000 uM after 20 mins. The settings on record: erythrocyte. Type of series: cell-based, Ovis aries. The procedure, abridged: (§1)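 Sheep erythrocytes were washed three times in PBS pH 7.4 just before the assay and used at a final 5% cell concentration in the same buffer. After incubation with compound, samples were centrifuged and supernatant absorbance was read at 405 nm. The 0% and 100% hemolysis references were erythrocyte stock in PBS and in distilled water, processed identically.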

Series [3] in a line: Cytotoxicity in sheep RBC assessed as hemolysis at 31.25 uM after 20 mins. Type of series: cell-based, Ovis aries. The settings on record: erythrocyte. The procedure, abridged: as §1
Series [4] can be described thus: Cytotoxicity in sheep RBC assessed as hemolysis at 62.5 uM after 20 mins. Type of series: cell-based, Ovis aries. Conditions: erythrocyte. The method, boiled down:
as §1

The nature of series [5]: Cytotoxicity in sheep RBC assessed as hemolysis at 0.125 to 1000 uM after 20 mins. The class given is cell-based, Ovis aries. Conditions: erythrocyte. The procedure, abridged:
as §1

The source made the active and inactive calls. The calls are words filed in the database; no cut-off is given here.

On to `CCCCCCS(N)(=O)=O`, for which, in the series listed under Bos taurus, the inhibition entry was “inactive”.

By IC50 is commonly meant the concentration needed to halve the response being measured. On to `[NH-]S(=O)(=O)C(F)(F)C(F)(F)C(F)(F)C(F)(F)C(F)(F)C(F)(F)F.[Na+]` [SODIUM PERFLUOROHEXANESULFONAMIDE], for which the IC50 worked out at 1.38 µM in series [1] and 0.122 µM at Carbonic anhydrase 2. In addition, in series [2], the Activity result is “Non-toxic”.

For `NS(=O)(=O)CCC(F)(F)C(F)(F)C(F)(F)C(F)(F)F`, the half-inhibitory concentration (IC50) in series [1] amounted to 2.09 µM.

As for `CCCCCCCCS(N)(=O)=O`, in the series listed under Bos taurus, the inhibition result is “inactive”.

As to `CC(=O)Nc1nnc(S(N)(=O)=O)s1` [ACETAZOLAMIDE], the IC50 in series [1] was determined as 1.35 µM.

With `NS(=O)(=O)C(F)(F)F` [TRIFLUOROMETHANESULFONAMIDE], in series [1], the IC50 turned out to be 1.5 µM.

Turning to `NS(=O)(=O)C(F)(F)C(F)(F)C(F)(F)C(F)(F)F` [SODIUM PERFLUOROBUTANESULFONAMIDE], the IC50 in series [1] was 1.67 µM.

With `[NH-]S(=O)(=O)C(F)(F)C(F)(F)C(F)(F)C(F)(F)C(F)(F)C(F)(F)C(F)(F)C(F)(F)F.[Na+]` [SODIUM PERFLUOROOCTANESULFONAMIDE], the Activity entry in series [3] is recorded as “Toxic”. Moreover, the IC50 in series [1] came out at 1.79 µM.

Regarding `NS(=O)(=O)C(F)(F)C(F)(F)C(F)(F)C(F)(F)C(F)(F)C(F)(F)C(F)(F)F`, the IC50 in series [1] amounted to 1.72 µM.

As to `NS(=O)(=O)C(F)(F)C(F)(F)C(F)(F)C(F)(F)S(N)(=O)=O`, in series [1], the IC50 was 1.74 µM.

As to `NS(=O)(=O)C(F)(F)C(F)(F)C(F)(F)C(F)(F)C(F)(F)C(F)(F)C(F)(F)C(F)(F)F`, the IC50 in series [1] was 1.58 µM. Moreover, in series [4], the Activity entry is recorded as “Toxic”.

`NS(=O)(=O)C(F)(F)C(F)(F)C(F)(F)C(F)(F)F`: the IC50 in series [1] was determined as 1.49 µM.

For the molecule `NS(=O)(=O)CCC(F)(F)C(F)(F)C(F)(F)C(F)(F)C(F)(F)C(F)(F)C(F)(F)C(F)(F)F`, the IC50 in series [1] is 1.66 µM.

Take `NS(=O)(=O)CCC(F)(F)C(F)(F)C(F)(F)C(F)(F)C(F)(F)C(F)(F)F`: the IC50 in series [1] was determined as 1.9 µM.

For the molecule `NS(=O)(=O)C(F)(F)C(F)(F)C(F)(F)C(F)(F)C(F)(F)C(F)(F)F`, the IC50 in series [1] turned out to be 1.47 µM. The Activity entry in series [5] and in series [2] was “Non-toxic” in each case.

For the origin of these results see ChEMBL document CHEMBL1154860, “Synthesis and investigation of inhibition effect of fluorinated sulfonamide derivatives on carbonic anhydrase” (Eur J Med Chem, 2010).
